Measured values: publication PMC11494403 (Nature plants, 2024)

Assays:
root = conditions: RALF1-induced; cited from earlier work
RHs = conditions: 2 day exposure to exogenous RALF1; cited from earlier work
[1] = MST, binding to Alexa Fluor 647-labelled oligogalacturonide OG7–13^647; conditions: relative to wild-type RALF22
Method in brief: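 Wild-type or mutant peptide, titrated from 200µM, against 40nM Alexa Fluor 647-labelled, fully demethylesterified 7-13mer oligogalacturonide. Incubated 10min at RT, then thermophoresis on a Monolith NT.115 at medium MST power and 80% LED excitation. Data kept only at S/N >5 with no aggregation or ligand-induced initial fluorescence change. Kd averaged over 3 independent experiments.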

fold reduction in affinity for OG7–13^647 [1] | Substance | root growth (root) | root hair length (RHs)
 | RALF1: exogenous RALF1 peptide of an earlier study (ATTKYISYQSLKRNSVPCSRRGASYYNCQNGAQANPYSRGCSKIARCRS; Protein RALF-like 1; UniProt Q9SRY3 72-120, looked up) | root growth inhibition | longer RHs
5.2 fold | AQKKYISYGAMARNSVPCSARGASYYNCQAGAQANPYSRGCSTITRCRR [RALF22^R82A,R90A,R100A] |  | 
